Assay results from ChEMBL document CHEMBL1641462, “Synthesis and in vivo evaluation of ¹⁸F-fluoroethyl GF120918 and XR9576 as positron emission tomography probes for assessing the function of drug efflux transporters” (Bioorg Med Chem, 2011).

Tests used:
Pancreas = test: Biodistribution in FVB mouse pancreas assessed per gram of tissue at 1 to 4.8 MBq, iv after 15 mins; type: ADME, organism-based; settings: in vivo, 0.25 h
In short: (§1)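 Male FVB mice (8–10 weeks, 25–29 g) given tracer 1.0–4.8 MBq/7.1–34 pmol iv; killed by cervical dislocation at set times (n = 4 per group). Blood by heart puncture; tissues dissected, weighed and gamma counted. Radioactivity decay-corrected to injection time, expressed as %ID/g, mean ± SD.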

Spleen = test: Biodistribution in FVB mouse spleen assessed per gram of tissue at 1 to 4.8 MBq, iv after 60 mins; type: ADME, organism-based; settings: in vivo, 1 h; in short: as §1
Plasma = test: Metabolic stability in FVB mouse plasma assessed as recovery of radioactivity at 1 to 4.8 MBq, iv by HPLC analysis; type: ADME, organism-based; settings: in vivo
In short: (§2)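 Brain homogenate or plasma from tracer plus GF120918 (5 mg/kg) co-injected FVB mice deproteinized with equal volume ice-cold acetonitrile; radioactivity in supernatant, precipitate and HPLC waste gamma counted to give recovery, mean ± SD (n = 7).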

Brain [1] = test: Biodistribution in FVB mouse brain assessed per gram of tissue at 1 to 4.8 MBq, iv after 60 mins; type: ADME, organism-based; settings: in vivo, 1 h
In short: (§3)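 Male FVB mice (8–10 weeks, 25–29 g) received tracer iv (1.0–4.8 MBq, 7.1–34 pmol). Killed by cervical dislocation at 5, 15, 30, 60 or 90 min. Blood taken by heart puncture; tissues dissected, weighed and gamma-counted. Activity decay-corrected to injection time and given as %ID/g; mean ± SD, n = 4 per time point.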

[2] = Biodistribution in FVB mouse small intestine assessed per gram of tissue at 1 to 4.8 MBq, iv after 90 mins; type: ADME, organism-based; settings: in vivo, 1.5 h; in short: as §1
Bone [3] = test: Biodistribution in FVB mouse bone assessed per gram of tissue at 1 to 4.8 MBq, iv after 60 mins; type: ADME, organism-based, Bone element; settings: in vivo, 1 h; in short: as §3
Blood [4] = test: Biodistribution in FVB mouse blood assessed per gram of tissue at 1 to 4.8 MBq, iv after 90 mins; type: ADME, organism-based; settings: in vivo, 1.5 h; in short: as §3
Muscle tissue [5] = test: Biodistribution in FVB mouse muscle assessed per gram of tissue at 1 to 4.8 MBq, iv after 15 mins; type: ADME, organism-based; settings: in vivo, 0.25 h; in short: as §3
Blood [6] = test: Biodistribution in FVB mouse blood assessed per gram of tissue at 1 to 4.8 MBq, iv after 15 mins; type: ADME, organism-based; settings: in vivo, 0.25 h; in short: as §3
Liver [7] = test: Biodistribution in FVB mouse liver assessed per gram of tissue at 1 to 4.8 MBq, iv after 5 mins; type: ADME, organism-based; settings: in vivo; in short: as §3
Blood [8] = test: AUC (0 to 60 mins) in wild type mouse blood at 2.8 to 5.6 MBq, iv; type: ADME, tissue-based
In short: (§4)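 Small-animal PET in male wild-type and knockout mice under isoflurane (1.0–1.5%), prone on the scanner bed. Tracer (2.8–5.6 MBq, 20–40 pmol) given iv, with or without co-injected GF120918 at 5 mg/kg. Dynamic 60-min list-mode scan. Decay-corrected SUV read from ROIs on brain, and on the ventricular cavity for blood. AUC taken over 0–60 min in SUV·min; n = 4 per group.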

Kidney [9] = test: Biodistribution in FVB mouse kidney assessed per gram of tissue at 1 to 4.8 MBq, iv after 5 mins; type: ADME, organism-based; settings: in vivo; in short: as §3
Heart [10] = test: Biodistribution in FVB mouse heart assessed per gram of tissue at 1 to 4.8 MBq, iv after 5 mins; type: ADME, organism-based; settings: in vivo; in short: as §3
[11] = Fold increase in brain-to-blood ratio of drug level in FVB mouse at 1 to 4.8 MBq, iv co-administered with 5 mg/kg, iv of GF120918; settings: brain and blood, with GF120918, 5 mg/kg iv
Lung [12] = test: Biodistribution in FVB mouse lung assessed per gram of tissue at 1 to 4.8 MBq, iv after 5 mins; type: ADME, organism-based; settings: in vivo; in short: as §3
Muscle tissue [13] = test: Biodistribution in FVB mouse muscle assessed per gram of tissue at 1 to 4.8 MBq, iv after 90 mins; type: ADME, organism-based; settings: in vivo, 1.5 h; in short: as §3
Liver [14] = test: Biodistribution in FVB mouse liver assessed per gram of tissue at 1 to 4.8 MBq, iv after 90 mins; type: ADME, organism-based; settings: in vivo, 1.5 h; in short: as §3
Brain [15] = test: Biodistribution in FVB mouse brain assessed per gram of tissue at 1 to 4.8 MBq, iv after 15 mins; type: ADME, organism-based; settings: in vivo, 0.25 h; in short: as §3
Brain [16] = test: Ratio of AUC (0 to 60 mins) in wild type mouse brain to AUC (0 to 60 mins) in wild type mouse brain at 2.8 to 5.6 MBq, iv co-administered with GF120918; type: ADME, organism-based; settings: in vivo
Brain [17] = test: AUC (0 to 60 mins) in BCRP knockout mouse brain at 2.8 to 5.6 MBq, iv; type: ADME, organism-based; settings: in vivo; in short: as §4
[18] = Biodistribution in FVB mouse small intestine assessed per gram of tissue at 1 to 4.8 MBq, iv after 30 mins; type: ADME, organism-based; settings: in vivo, 0.5 h; in short: as §1
[19] = Biodistribution in FVB mouse small intestine assessed per gram of tissue at 1 to 4.8 MBq, iv after 15 mins; type: ADME, organism-based; settings: in vivo, 0.25 h; in short: as §1
Lung [20] = test: Biodistribution in FVB mouse lung assessed per gram of tissue at 1 to 4.8 MBq, iv after 30 mins; type: ADME, organism-based; settings: in vivo, 0.5 h; in short: as §3
Brain [21] = test: Ratio of AUC (0 to 60 mins) in P-gp knockout mouse brain to AUC (0 to 60 mins) in wild type mouse brain at 2.8 to 5.6 MBq, iv; type: ADME, organism-based; settings: in vivo
Blood [22] = test: AUC (0 to 60 mins) in P-gp/BCRP knockout mouse blood at 2.8 to 5.6 MBq, iv; type: ADME, tissue-based; in short: as §4
Brain [23] = test: Biodistribution in P-gp knockout mouse brain at 3.3 to 4.9 MBq, iv after up to 60 mins; type: ADME, organism-based; settings: in vivo, 1 h
Kidney [24] = test: Biodistribution in FVB mouse kidney assessed per gram of tissue at 1 to 4.8 MBq, iv after 30 mins; type: ADME, organism-based; settings: in vivo, 0.5 h; in short: as §3
Brain [25] = test: AUC (0 to 60 mins) in P-gp/BCRP knockout mouse brain at 2.8 to 5.6 MBq, iv; type: ADME, organism-based; settings: in vivo; in short: as §4
Kidney [26] = test: Biodistribution in FVB mouse kidney assessed per gram of tissue at 1 to 4.8 MBq, iv after 60 mins; type: ADME, organism-based; settings: in vivo, 1 h; in short: as §3
Liver [27] = test: Biodistribution in FVB mouse liver assessed per gram of tissue at 1 to 4.8 MBq, iv after 15 mins; type: ADME, organism-based; settings: in vivo, 0.25 h; in short: as §3
[28] = Fold increase in testis-to-blood ratio of drug level in FVB mouse at 1 to 4.8 MBq, iv co-administered with 5 mg/kg, iv of GF120918; settings: testis and blood, with GF120918, 5 mg/kg iv
Heart [29] = test: Biodistribution in FVB mouse heart assessed per gram of tissue at 1 to 4.8 MBq, iv after 60 mins; type: ADME, organism-based; settings: in vivo, 1 h; in short: as §3
Brain [30] = test: Biodistribution in FVB mouse brain assessed per gram of tissue at 1 to 4.8 MBq, iv after 30 mins; type: ADME, organism-based; settings: in vivo, 0.5 h; in short: as §3
Brain [31] = test: Metabolic stability in FVB mouse brain assessed as recovery of radioactivity at 1 to 4.8 MBq, iv by HPLC analysis; type: ADME, organism-based; settings: in vivo; in short: as §2
Bone [32] = test: Biodistribution in FVB mouse bone assessed per gram of tissue at 1 to 4.8 MBq, iv after 15 mins; type: ADME, organism-based, Bone element; settings: in vivo, 0.25 h; in short: as §3
Bone [33] = test: Biodistribution in FVB mouse bone assessed per gram of tissue at 1 to 4.8 MBq, iv after 90 mins; type: ADME, organism-based, Bone element; settings: in vivo, 1.5 h; in short: as §3

| SMILES | Drug uptake (Pancreas) [% ID/g] | Drug uptake (Spleen) [% ID/g] | Stability (Plasma) [%] | Drug uptake (Brain [1]) [% ID/g] | Drug uptake [2] [% ID/g] | Drug uptake (Bone [3]) [% ID/g] | Drug uptake (Blood [4]) [% ID/g] | Drug uptake (Muscle tissue [5]) [% ID/g] | Drug uptake (Blood [6]) [% ID/g] | Drug uptake (Liver [7]) [% ID/g] | AUC (Blood [8]) [SUV·min] | Drug uptake (Kidney [9]) [% ID/g] | Drug uptake (Heart [10]) [% ID/g] | Fold increase [11] | Drug uptake (Lung [12]) [% ID/g] | Drug uptake (Muscle tissue [13]) [% ID/g] | Drug uptake (Liver [14]) [% ID/g] | Drug uptake (Brain [15]) [% ID/g] | Ratio AUC (Brain [16]) | SUV (Brain [17]) | further results |
| --- | --- | --- | --- | --- | --- | --- | --- | --- | --- | --- | --- | --- | --- | --- | --- | --- | --- | --- | --- | --- | --- |
| COc1cc2c(cc1OC)CN(CCc1ccc(NC(=O)c3cccc4c(=O)c5cccc(OCC[18F])c5[nH]c34)cc1)CC2 | 9.68 | 5.74 | 94.1 | 0.17 | 17.15 | 1.43 | 0.36 | 1.18 | 0.72 | 4.88 | 25.6 | 20.65 | 6.65 | 10 | 19.6 | 0.38 | 14.82 | 0.16 | 6.9 | 5 | Drug uptake [18]: 7.6 % ID/g; Drug uptake [19]: 7.09 % ID/g; Drug uptake (Lung [20]): 7.21 % ID/g; Ratio AUC (Brain [21]): 2.4; AUC (Blood [22]): 25 SUV·min; Activity (Brain [23]): Active; Drug uptake (Kidney [24]): 19.45 % ID/g; AUC (Brain [25]): 39.8 SUV·min; Drug uptake (Kidney [26]): 23.44 % ID/g; Drug uptake (Liver [27]): 5.99 % ID/g; Fold increase [28]: 7; Drug uptake (Heart [29]): 1.19 % ID/g; Drug uptake (Brain [30]): 0.14 % ID/g; Stability (Brain [31]): 91.4%; Drug uptake (Bone [32]): 1.66 % ID/g; Drug uptake (Bone [33]): 1.3 % ID/g |
| COc1cc(NC(=O)c2cnc3ccccc3c2)c(C(=O)Nc2ccc(CCN3CCc4cc(OC)c(OCC[18F])cc4C3)cc2)cc1OC | 8.27 | 7.18 | 95.3 | 0.1 | 24.45 | 1.62 | 0.57 | 1.61 | 0.88 | 29.33 | 33.2 | 18 | 7.44 | 10 | 22.5 | 0.68 | 22.18 | 0.11 | 7.1 | 6.5 | Drug uptake [18]: 14.09 % ID/g; Drug uptake [19]: 9.42 % ID/g; Drug uptake (Lung [20]): 17.89 % ID/g; Ratio AUC (Brain [21]): 2.3; AUC (Blood [22]): 33.9 SUV·min; Activity (Brain [23]): Active; Drug uptake (Kidney [24]): 11.34 % ID/g; AUC (Brain [25]): 32.9 SUV·min; Drug uptake (Kidney [26]): 11.29 % ID/g; Drug uptake (Liver [27]): 31.06 % ID/g; Fold increase [28]: 5; Drug uptake (Heart [29]): 2.09 % ID/g; Drug uptake (Brain [30]): 0.11 % ID/g; Stability (Brain [31]): 92.5%; Drug uptake (Bone [32]): 1.85 % ID/g; Drug uptake (Bone [33]): 1.45 % ID/g |
